# Reference: the EternaBench riboswitch data
# Tested on: MS2 coat protein
# Assay: apparent Kd, MS2 coat protein; higher = weaker binding; RNA-MaP array; FMN 200 µM where present
# Procedure, shortened: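 Green signal from SNAP-549-labelled MS2 coat protein was normalised to red-channel RNA signal and to the median Fmax of control clusters. The protein was titrated from 0.7 or 1.5 nM, doubling to 3 µM, without and then with constant ligand, over designs transcribed by stalled E. coli RNA polymerase on Illumina sequencing-chip clusters, in 100 mM Tris-HCl pH 7.5, 80 mM KCl, 4 mM MgCl2, BSA, DTT, yeast tRNA and Tween-20. The apparent Kd is the median of filtered per-cluster binding-curve fits.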
# [1] = designed as: ON switch for flavin mononucleotide, no ligand
# [2] = ligand present: flavin mononucleotide, designed as: ON switch for flavin mononucleotide
# [3] = designed as: OFF switch for flavin mononucleotide, no ligand
# [4] = ligand present: flavin mononucleotide, designed as: OFF switch for flavin mononucleotide
Sequence,apparent Kd [1] [nM],apparent Kd [2] [nM],apparent Kd [3] [nM],apparent Kd [4] [nM]
GGAUGAUUAAUAGGAUAUUAGUUGUAAAAUGGUUAAGAAGGAUUAAUGAUUUAAACGACCAGUUACAUGAGGAUCACCCAUGUA,21.6,18.9,,
GCGGAGAUACAGAAGGGAUAGGCCCUGGGCUAGUCAGGAUAUGUACGACGCAUCGUACAUGAGGAUCACCCAUGUAGCCGCUUG,278,189,,
CCACGUCACAUAUACAUGAGGAUCACCCAUGUCAAAAGACAUGAGGAUAUGGAUCCUAAUUGGAUCCAGAAGGCAUGGACGUGG,757,50.8,,
CAGCAUCAUGUAGGAUAUGCGUGGCGAAGCUAUGCAGAAGGACAUGAGGAUCACCCAUGUCUUAGCUAGCGUACUAGCUUGCUG,,,7.5,21.4
AAGAAAGAGCGAGGAUAUGCGAUAAAAUAAUAAGCAGAAGGUGCAUAACAUGAGGAUCACCCAUGUUGUUGUCAUGUCAAGAUU,,,14.2,18.2
GUAGCAUACCGAGGAUAUUCAUACCGGAAACGGACAUGAGGAUCACCCAUGUAGCGAAAGCUUUGGGAGAAGGCGGAAUGCUAC,905,33.9,,
AGAAACUACGAGAAGGACAAAAAAGGUGCCGCAAACAUGAGGAUCACCCAUGUAGGAUAUCGUAGUUUCAGGAUCGUGAGAUCA,,,16.5,98.3
CUCGUGUAAGGAUAUACGAGUCACGGAAAUAAACCGUGAAGGUAGAAGGUACAUGAGGAUCACCCAUGUAAAAC,,,40,347
CUAUGAGCGAUAGGAUAUACUGAGAUUGAGUGGGUAGAAGGAUCGAUAGUGUAGAAGACAUGAGGAUCACCCAUGUUAUGGGUU,726,501,,
UACAGCGUAGAUAAUAAUGAUUACAUGAGGAUCACCCAUGUAUAGGAUAUGCAGUGGAAUACACUGCAGAAGGAUACAUCGCUG,,,17,37
CGUUGAUUUAUUGGAUGAUAUGAUGAGGAUAUCAAUAUUUGUUACAUGAGGAUCACCCAUGUUAAUGAGAAGGCAUAAUUAACG,8.49,7.96,,
GCAACGCCUGACAUGAGGAUCACCCAUGUUAGAUUGUUAUGUCAGGAUAUUGUCUAGAAACUAGACAAGAAGGGAUGCGUUGCU,304,21.8,,
UUGAUGUCAGGAUAUGCUUAAUAUAUUUUAUUAUAAUAUAUACAUGAGGAUCACCCAUGUAGAAGGGACAUUAU,,,29.1,25.7
UUGAAAUUGUAAGGAUAUACUCUGUGAUGAAGAGUAGAAGGUACUUACAUGAGGAUCACCCAUGUUUAACGAGAUACUAAUCGU,32,16.6,,
CGCACUGAUAGAGGAUAUGUUGUACAUGAGGAUCACCCAUGUGUUUUUGUAUCAAUAUUAGUGAAACAGAAGGCUAUUAGUGCG,,,5.65,4.65
GCCUAGACUAGGCCCACGGCAUCACAGGAUAUGCCAAUCACAUGAGGAUCACCCAUGUCAACUCCGCAGAAGGGUGAUAUCGUG,235,14.3,,
AAGAAGUCAGGAUAUGCAUGGCGGGACUUGCGUCGUGGCGUGCAGAAGGGACAUGAGGAUCACCCAUGUAAAGG,,,151,180
UUCAUCGAUGAAGGAUAUCUAUGUCCAACAUGAGGAUCACCCAUGUUGAGGAUUACCUAUGUGUAGGAGAAGGUCAAUAUGACU,7.03,6.39,,
UUAUGUUAUGUAGGAUAUCACUUUAAUUGAUUAAUAUAUGAAUAUUGAAUUUGAGAAGGACAUUUACAUGAGGAUCACCCAUGU,,,16.2,13.6
AAGAAGUGAGGAUAUGCUGCUCGUCACUUGCGUGAUGAGUAGCAGAAGGCACAUGAGGAUCACCCAUGUGGAAG,,,33.9,47.8
UGUAUACAGUCAGGAUAUCAUAGGUUGGUGCUUCUCCAGUGGUACAUGAGGAUCACCCAUGUUUAUGAGAAGGGACUAUUACCU,,,7.82,15.1
CUUUUGUGAGGAUAUUCGUAGUAGGGUCAUGGCAUUAUUAUGGAGAAGGCACAUGAGGAUCACCCAUGUACCUU,,,19.7,27.5
GGGUGAGACGAGAAGGGAUUUUCACAUGAGGAUCACCCAUGUCGAGUAGUCAGGAUAUCGGGCCAUGAUUACCCUAUAGAAGAC,298,70.5,,
CUCAAACAUGAGGAUCACCCAUGUCAGGAUAUGAUACUAUGUACUUCGGUACAUAGUAUCAGAAGGGAUAUGAA,,,87.6,111

Sequence,apparent Kd [1] [nM],apparent Kd [2] [nM],apparent Kd [3] [nM],apparent Kd [4] [nM]
UUUAUAUGAGGAUAUCCGAGGAGCCACAUGAGGAUCACCCAUGUCGUCUUUUGUGAUAGUGGAGAAGGUGUGUCAG,,,27.7,31.6
AAACUCAUUGUCAGGAUAUGUAUUGAAGGAAUCGGACAGAAGGGACAUGAGGAUCACCCAUGUUACUAAGACCC,,,25.9,74.3
GCUGACGAUGUAGGAUAUCUCGACGAUAAGUCGAGAGAAGGACAUGAGGAUCACCCAUGUAUCUCAACGUCAGCGAGGAAACUC,,,16.4,20.4
UCUAUAUAGAUUCAUCAAUACAGUAAGGAUAUGAGAUACAUGAGGAUCACCCAUGUGCAUGUGGAUUAGAAGGUACAAUUAACU,,,60,46.3
UUAAAUCAUGUAGGAUAUGCAUGGCGAAGCUACGCAGAAGGACAUGAGGAUCACCCAUGUUAUAGCUACCAAGUAAGGUGGCAA,,,77.9,236
UAGCCUGUAGGAGUGGAAGCCGGUAGAAGGCAGCAUUGAUGGACCGACAUGAGGAUCACCCAUGUUGAGGAUAUACCGGGCACU,,,39.3,247
UGUGCUGAAGGAUAUGCGUAAUCUCGGUGACGAGUAGAUCUACAUGAGGAUCACCCAUGUAGAAGGUCAGUACU,,,17.8,18.9
GAUUAGUGAGGAUAUAUUUACGAUCCUCAGCUUUAUUCAGGACAUGAGGAUCACCCAUGUAGAAGGCGUUAAUC,,,25.8,34.6
UUGGACGUCGUAGGAUAUGUAGGAUAUUCCUACAUGAGGAUCACCCAUGUUGACAUGGAAGAAGGACAGAAGGACGAUCUCCAU,360,5.49,,
ACAAAUGGAGGAUAUACAUGAGGAUCACCCAUGUUUAUCCUACAUAUGUGAUACUCAUGUAGAAGGCCAUAUGA,,,12.7,12.5
UUGCUACAUGAGGAUCACCCAUGUCAGGAUAUUGUGUAUACCGUGGAAGCUGUGUCGAUAAGAAGGGACUGUCU,,,26.6,30.5
UAUAUAUAGUAAGGAUAUGUAAUUAUUCUAUAAACAGAAGGUACUGACAUGAGGAUCACCCAUGUUUUAGUGUGGGCAUGUAGA,,,43.4,46
AGUAAGAUGCAGAAGGUGUCAGCGAGAGCUACGACAUGAGGAUCACCCAUGUACUAGUGAGAGUACGAGGAUAUGCAUCUUACA,37.3,13.9,,
CUUUCGUGAGGAUAUGUGGCUUCGAUCGUAAAAUCGAGGCUACAGAAGGCACAUGAGGAUCACCCAUGUUCCUC,,,36.2,528
AAACAUGUCCGAGGAUAUCUGGAAACAUUUUCAAGAGAAGGCGGACAUGAGGAUCACCCAUGUCUCUCCUCAUCAACUACAAAC,,,8.57,53.2
UUAUUUAUACAAGGAUAUCAAUUAUAUACACAUCCUACAUGAGGAUCACCCAUGUUUUAUUUUUUUGAGAAGGUGUAUUGUGGG,92.3,109,,
UCACGGGAUUGAGGAUAUAUAUUAAUUUUUACAAUAGAAGGCAAAUUGUUAGUUUUUUCACUAUACAUGAGGAUCACCCAUGUU,,,27.4,25.1
GCAUGUAAGCAGAAGGGCAGAUAUUUUGAUACUGCAGGAUAUGCAGAAUCAUAUCCACAUGAUAACAUGAGGAUCACCCAUGUA,,,32.3,29
GAUCAGCUUGUGAGGAUAUCCGGGCUUAAAGGCUAGGAGAAGGUACAUGAGGAUCACCCAUGUAGAGUCCUGGG,,,73.8,111
CGCAUCUCUUCAAUUCCUUCACAUGAGGAUCACCCAUGUAGGGAGGAUAUGCAAGCCUAUUGGCGGCAGAAGGCCCUGCAAUGG,,,177,86.9
GGAUAAUUGAUCCUUUUUUAUUACAUGAGGAUCACCCAUGUGCAGGAUAUCGAUUAUUAUAGUUUCGAGAAGGGCAAGAAUUGU,,,73.4,276
AAGAUACUUACAGGAUAUAGGGCAUAGGGUGCCCUAGAAGGGUGAACAUGAGGAUCACCCAUGUAUGUAUCAGAUUAGAAGGCA,53.3,41.8,,
AGCAUGCUAGGAUAUACGAAACAUUAGGGUUCUUUGUAUAAACAUGAGGAUCACCCAUGUAGAAGGAGCGUGCA,,,46.1,169
GACUUGUUAGGAUAUCUUACAUUUGCAUCAUAGUUACCAUUGGAGAAGGGACAUGAGGAUCACCCAUGUUUGGU,,,40,39.8
